Test results from ChEMBL document CHEMBL1143246, “Design and synthesis of bicyclic pyrimidinones as potent and orally bioavailable HIV-1 integrase inhibitors” (J Med Chem, 2008).

Legend:
[1] = tested on: Human immunodeficiency virus 1; assay: Antiviral activity against HIV1 in human MT4 cell assessed as inhibition of virus spread in presence of 10% fetal bovine serum; type: functional; details: Human immunodeficiency virus 1, MT4; read-out: CIC95
In short: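 Spread of HIV-1 infection in MT-4 human T-lymphoid cell culture with 10% fetal bovine serum; CIC95 is the concentration inhibiting spread by ≥95%; mean of at least three independent experiments.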

[2] = tested on: Human immunodeficiency virus 1; assay: Antiviral activity against HIV1 in human MT4 cell assessed as inhibition of virus spread in presence of 50% normal human serum; type: functional; details: Human immunodeficiency virus 1, MT4; read-out: CIC95
In short: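 Spread of HIV-1 infection in MT-4 human T-lymphoid cell culture with 50% normal human serum; CIC95 is the concentration inhibiting spread by ≥95%; mean of at least three independent experiments.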

[3] = Inhibition of recombinant HIV1 integrase strand transfer activity
Liver = assay: Metabolic stability in dog liver microsomes in presence of UDPGA; type: ADME, Canis lupus familiaris, Microsome
Liver microsomes [4] = assay: Metabolic stability in human liver microsomes in presence of UDPGA; type: ADME, Microsome
In short: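 Liver microsomes (1 mg/mL) with test compound at 2 µM, incubated with UDPGA or NADPH; degradation measured by LC/MS/MS after 1 h.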

Liver microsomes [5] = assay: Metabolic stability in rat liver microsomes in presence of UDPGA; type: ADME, Microsome
Homo sapiens = species on record: Homo sapiens; assay: Protein binding in human plasma; details: read-out: PPB (converted)
[6] = Plasma clearance in rat at 3 mg/kg, po or 3 mg/kg, iv; type: ADME, organism-based
In short: (§1)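 In vivo PK: iv dosing in DMSO/PEG400/H₂O mixtures, oral dosing as methylcellulose suspension. Half-life was taken after iv dosing; AUC and Cmax after po dosing.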

[7] = Oral bioavailability in rat at 3 mg/kg; type: ADME, organism-based; details: in vivo; in short: as §1

CC(c1nc(O)c(O)c(C(=O)NCc2ccc(F)cc2)n1)N(C)C (stereo not given)
IC95 [1]: 130 nM | IC95 [2]: 500 nM | IC50 [3]: 100 nM

CN1CCOCC1c1nc(O)c(O)c(C(=O)NCc2ccc(F)cc2)n1 (stereo not given)
IC95 [1]: 30 nM | IC95 [2]: 230 nM | IC50 [3]: 10 nM

O=C(NCc1ccc(F)cc1)c1ncnc(O)c1O
IC95 [1]: > 10000 nM | IC95 [2]: > 10000 nM | IC50 [3]: 60 nM

CN(C)C(=O)C(=O)N(C)[C@@H]1CCCCn2c1nc(C(=O)NCc1ccc(F)cc1)c(O)c2=O
IC95 [1]: 21 nM | IC95 [2]: 42 nM | IC50 [3]: 35 nM

CN1CCN(S(=O)(=O)N(C)[C@@H]2CCCn3c2nc(C(=O)NCc2ccc(F)cc2)c(O)c3=O)CC1
IC95 [1]: 13 nM | IC95 [2]: 20 nM | IC50 [3]: 10 nM

CN(C)C(=O)C(=O)N(C)[C@@H]1CCCn2c1nc(C(=O)NCc1ccc(F)cc1)c(O)c2=O
IC95 [1]: 67 nM | IC95 [2]: 98 nM | IC50 [3]: 19 nM

CN(C(=O)CS(=O)(=O)N(C)C)[C@@H]1CCCn2c1nc(C(=O)NCc1ccc(F)cc1)c(O)c2=O
IC95 [1]: 31 nM | IC95 [2]: 62 nM | IC50 [3]: 7 nM

O=C(NCc1ccc(F)cc1)c1nc2n(c(=O)c1O)CCCC2
IC50 [3]: 5 nM

CN1CCOCC1c1nc(C(=O)NCc2ccc(F)cc2)c(O)c(=O)n1C (stereo not given)
IC95 [1]: 60 nM | IC95 [2]: 100 nM

O=C(NCc1ccc(F)cc1)c1nc2n(c(=O)c1O)CCC2
IC50 [3]: 8 nM

O=C(NCc1ccc(F)cc1)c1nc2n(c(=O)c1O)CCCCC2
IC50 [3]: 19 nM

CN(C1CCCCn2c1nc(C(=O)NCc1ccc(F)cc1)c(O)c2=O)S(C)(=O)=O (racemic)
IC95 [1]: 31 nM | IC95 [2]: 125 nM | IC50 [3]: 16 nM

CN(C(=O)C(F)F)C1CCCn2c1nc(C(=O)NCc1ccc(F)cc1)c(O)c2=O (racemic)
IC95 [1]: 500 nM | IC95 [2]: 1000 nM | IC50 [3]: 18 nM

CC(=O)N(C)C1CCCCn2c1nc(C(=O)NCc1ccc(F)cc1)c(O)c2=O (racemic)
IC95 [1]: 250 nM | IC95 [2]: 500 nM | IC50 [3]: 8 nM

CN(Cc1ccccc1)C1CCCCn2c1nc(C(=O)NCc1ccc(F)cc1)c(O)c2=O (racemic)
IC50 [3]: 62 nM

CN(Cc1ccccc1)C1CCCn2c1nc(C(=O)NCc1ccc(F)cc1)c(O)c2=O (racemic)
IC50 [3]: 4 nM

CC(=O)N(C)C1CCn2c1nc(C(=O)NCc1ccc(F)cc1)c(O)c2=O (racemic)
IC95 [1]: > 1000 nM | IC95 [2]: > 1000 nM | IC50 [3]: 9 nM

CC(=O)N(C)C1CCCn2c1nc(C(=O)NCc1ccc(F)cc1)c(O)c2=O (racemic)
IC95 [1]: 1000 nM | IC95 [2]: 1000 nM | IC50 [3]: 6 nM

CN(C(=O)CS(C)(=O)=O)C1CCCCn2c1nc(C(=O)NCc1ccc(F)cc1)c(O)c2=O (racemic)
IC95 [1]: 63 nM | IC95 [2]: 125 nM | IC50 [3]: 17 nM

CN(C)C(=O)C(=O)N(C)C1CCn2c1nc(C(=O)NCc1ccc(F)cc1)c(O)c2=O (racemic)
IC95 [1]: > 1000 nM | IC95 [2]: > 1000 nM | IC50 [3]: 20 nM

CN(C)C(=O)C(=O)N(C)C1CCCCn2c1nc(C(=O)NCc1ccc(F)cc1)c(O)c2=O (racemic)
IC95 [1]: 94 nM | IC95 [2]: 63 nM | IC50 [3]: 13 nM

O=C(NCc1ccc(F)cc1)c1nc2n(c(=O)c1O)CCCC2N1CCOCC1 (racemic)
IC50 [3]: 5 nM

CN(C1CCCn2c1nc(C(=O)NCc1ccc(F)cc1)c(O)c2=O)S(=O)(=O)N1CCOCC1 (racemic)
IC95 [1]: 15 nM | IC95 [2]: 31 nM | IC50 [3]: 11 nM

CN(C)S(=O)(=O)N(C)C1CCCn2c1nc(C(=O)NCc1ccc(F)cc1)c(O)c2=O (racemic)
IC95 [1]: 16 nM | IC95 [2]: 21 nM | IC50 [3]: 5 nM

CN(C)S(=O)(=O)N(C)C1CCn2c1nc(C(=O)NCc1ccc(F)cc1)c(O)c2=O (racemic)
IC95 [1]: > 1000 nM | IC95 [2]: > 1000 nM | IC50 [3]: 45 nM

CN1CCCN(C2CCCn3c2nc(C(=O)NCc2ccc(F)cc2)c(O)c3=O)S1(=O)=O (racemic)
IC95 [1]: 16 nM | IC95 [2]: 47 nM | IC50 [3]: 14 nM

CN(C)S(=O)(=O)N(C)C1CCCCn2c1nc(C(=O)NCc1ccc(F)cc1)c(O)c2=O (racemic)
IC95 [1]: 31 nM | IC95 [2]: 125 nM | IC50 [3]: 10 nM

CN(C1CCCn2c1nc(C(=O)NCc1ccc(F)cc1)c(O)c2=O)S(=O)(=O)N1CCCCC1 (racemic)
IC95 [1]: 63 nM | IC95 [2]: 125 nM | IC50 [3]: 9 nM

O=C(NCc1ccc(F)cc1)c1nc2n(c(=O)c1O)CCCC2N1CCCCC1 (racemic)
IC50 [3]: 4 nM

CN1CCN(S(=O)(=O)N(C)C2CCCn3c2nc(C(=O)NCc2ccc(F)cc2)c(O)c3=O)CC1 (racemic)
IC95 [1]: 6 nM | IC95 [2]: 20 nM | IC50 [3]: 7 nM

Cc1nn(C)c(C)c1S(=O)(=O)N(C)C1CCCn2c1nc(C(=O)NCc1ccc(F)cc1)c(O)c2=O (racemic)
Stability (Liver): 78 %/hr | IC95 [1]: 21 nM | IC95 [2]: 63 nM | Stability (Liver microsomes [4]): 90 %/hr | Stability (Liver microsomes [5]): 94 %/hr | IC50 [3]: 7 nM

CN(C)C1CCn2c1nc(C(=O)NCc1ccc(F)cc1)c(O)c2=O (racemic)
IC50 [3]: 7 nM

CS(=O)(=O)CC(=O)NC1CCCn2c1nc(C(=O)NCc1ccc(F)cc1)c(O)c2=O (racemic)
IC95 [1]: 1000 nM | IC95 [2]: 1000 nM | IC50 [3]: 7 nM

CN(C(=O)CS(C)(=O)=O)C1CCCn2c1nc(C(=O)NCc1ccc(F)cc1)c(O)c2=O (racemic)
IC95 [1]: 16 nM | IC95 [2]: 22 nM | fraction unbound (Homo sapiens): 0.3 | IC50 [3]: 6 nM

CN(C(=O)CS(=O)(=O)N(C)C)C1CCCn2c1nc(C(=O)NCc1ccc(F)cc1)c(O)c2=O (racemic)
IC95 [1]: 16 nM | IC95 [2]: 47 nM | fraction unbound (Homo sapiens): 0.19 | IC50 [3]: 9 nM

O=C(NCc1ccc(F)cc1)c1nc2n(c(=O)c1O)CCCC2N1CCCC1 (racemic)
IC50 [3]: 63 nM

CN(C1CCCn2c1nc(C(=O)NCc1ccc(F)cc1)c(O)c2=O)S(C)(=O)=O (racemic)
Stability (Liver): 29 %/hr | IC95 [1]: 26 nM | clearance [6]: 48 mL/min/kg | IC95 [2]: 86 nM | Stability (Liver microsomes [4]): 74 %/hr | Stability (Liver microsomes [5]): 88 %/hr | IC50 [3]: 12 nM | bioavailability [7]: 47%

CN(C)C1CCCCn2c1nc(C(=O)NCc1ccc(F)cc1)c(O)c2=O (racemic)
IC50 [3]: 550 nM

CN(C(=O)Cn1cccn1)C1CCCn2c1nc(C(=O)NCc1ccc(F)cc1)c(O)c2=O (racemic)
IC95 [1]: > 1000 nM | IC95 [2]: > 1000 nM | IC50 [3]: 3 nM

CN(C(=O)c1nc2ncccn2n1)C1CCCn2c1nc(C(=O)NCc1ccc(F)cc1)c(O)c2=O (racemic)
IC95 [1]: 250 nM | IC95 [2]: 250 nM | IC50 [3]: 10 nM

CN(C1CCCn2c1nc(C(=O)NCc1ccc(F)cc1)c(O)c2=O)S(=O)(=O)N1CCCC1 (racemic)
IC95 [1]: 16 nM | IC95 [2]: 47 nM | IC50 [3]: 7 nM

CN1CCCN(C2CCCCn3c2nc(C(=O)NCc2ccc(F)cc2)c(O)c3=O)S1(=O)=O (racemic)
IC95 [1]: 78 nM | IC95 [2]: 156 nM | IC50 [3]: 6 nM

CN(C)C(=O)C(=O)N(C)C1CCCn2c1nc(C(=O)NCc1ccc(F)cc1)c(O)c2=O (racemic)
IC95 [1]: 38 nM | IC95 [2]: 40 nM | IC50 [3]: 7 nM

O=C(NCc1ccc(F)cc1)c1nc2n(c(=O)c1O)CCCCC2N1CCOCC1 (racemic)
IC50 [3]: 62 nM

CN(C)C1CCCn2c1nc(C(=O)NCc1ccc(F)cc1)c(O)c2=O (racemic)
IC50 [3]: 69 nM
